Drawing on ChEMBL document CHEMBL1806379, “Efficient synthesis of antifungal active 9-substituted-3-aryl-5H,13aH-quinolino[3,2-f][1,2,4]triazolo[4,3-b][1,2,4]triazepines in ionic liquids” (2011), this text covers zone of inhibition and Activity for five compounds.

Common to all, as to format: functional
Experiment [1] has as its system Aspergillus niger. Put plainly: Antifungal activity against Aspergillus niger at 500 ug after 24 hrs by paper disc technique. As to conditions: read-out: IZ. The method in brief: (§1)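 Potato dextrose agar plates: sterilized base layer overlaid with seeded medium (cooled to 40 °C, spore suspension from ten-day cultures of A. niger, A. flavus, P. notatum and Rhizopus species added), chilled before use. Disc diffusion, incubation at 28 °C; zone read after 24 h from disc centre. I% = (C − T)/C × 100 (C, zone diameter in check; […]). Fluconazole (500 and 1000 µg/ml) as standard.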

The subject of experiment [2] is Aspergillus niger. Kind of experiment: Antifungal activity against Aspergillus niger at 500 ug after 24 hrs by paper disc technique relative to control. The method in brief:
as §1

Experiment [3] has as its system Aspergillus niger. Put plainly: Antifungal activity against Aspergillus niger at 1000 ug after 24 hrs by paper disc technique. Conditions: read-out: IZ. The gist of the method: as §1
For experiment [4], the system named is Aspergillus niger. Kind of experiment: Antifungal activity against Aspergillus niger at 1000 ug after 24 hrs by paper disc technique relative to control. The method in brief: as §1
Experiment [5] has as its system Aspergillus flavus. Put plainly: Antifungal activity against Aspergillus flavus at 500 ug after 24 hrs by paper disc technique. Conditions: read-out: IZ. The method in brief: as §1
The test system of experiment [6] is Aspergillus flavus. Kind of experiment: Antifungal activity against Aspergillus flavus at 500 ug after 24 hrs by paper disc technique relative to control. The method in brief:
as §1

Experiment [7] concerns Aspergillus flavus. Kind of experiment: Antifungal activity against Aspergillus flavus at 1000 ug after 24 hrs by paper disc technique. Conditions: read-out: IZ. The gist of the method: as §1
Experiment [8] relates to Aspergillus flavus. Put plainly: Antifungal activity against Aspergillus flavus at 1000 ug after 24 hrs by paper disc technique relative to control. The method in brief:
as §1

In experiment [9] the test system is Rhizopus. Put plainly: Antifungal activity against Rhizopus sp. at 500 ug after 24 hrs by paper disc technique. Conditions: read-out: IZ. The method in brief:
as §1

Experiment [10] relates to Rhizopus. Put plainly: Antifungal activity against Rhizopus sp. at 500 ug after 24 hrs by paper disc technique relative to control. The gist of the method:
as §1

In experiment [11] the test system is Rhizopus. Put plainly: Antifungal activity against Rhizopus sp. at 1000 ug after 24 hrs by paper disc technique. As to conditions: read-out: IZ. The gist of the method: as §1
Experiment [12] relates to Rhizopus. Put plainly: Antifungal activity against Rhizopus sp. at 1000 ug after 24 hrs by paper disc technique relative to control. The gist of the method: as §1
In experiment [13] the test system is Penicillium chrysogenum. Kind of experiment: Antifungal activity against Penicillium notatum sp. at 500 ug after 24 hrs by paper disc technique. As to conditions: read-out: IZ. The gist of the method: as §1
For experiment [14], the system named is Penicillium chrysogenum. Put plainly: Antifungal activity against Penicillium notatum sp. at 500 ug after 24 hrs by paper disc technique relative to control. The method in brief:
as §1

Experiment [15] deals with Penicillium chrysogenum. Kind of experiment: Antifungal activity against Penicillium notatum sp. at 1000 ug after 24 hrs by paper disc technique. Conditions: read-out: IZ. The gist of the method: as §1
Experiment [16] relates to Penicillium chrysogenum. Kind of experiment: Antifungal activity against Penicillium notatum sp. at 1000 ug after 24 hrs by paper disc technique relative to control. The gist of the method:
as §1

`Cc1ccc2nc3c(cc2c1)C=Nn1c(nnc1-c1ccc([N+](=O)[O-])cc1)N3`: the zone of inhibition at 500 µg/disc with Aspergillus niger [1] worked out at 34 mm; in the experiment on Aspergillus flavus [5], 43 mm; with Rhizopus [9], 20 mm; in the experiment with Penicillium chrysogenum [13], 48 mm. Also, the Activity in the experiment on Aspergillus niger [2] came out at 56.66%; in the experiment with Aspergillus niger [4] it was 66.66%; with Aspergillus flavus [6] it was 71.66%; in the experiment with Aspergillus flavus [8], 81.66%; with Rhizopus [10], 33.33%; in the experiment on Rhizopus [12], 50%. Also, the Activity with Penicillium chrysogenum [14] came out at 80%; with Penicillium chrysogenum [16] it was 70%. Moreover, the zone of inhibition at 1000 µg/disc in the experiment with Aspergillus niger [3] was found to be 40 mm; with Aspergillus flavus [7] it was 49 mm; with Rhizopus [11], 30 mm; in the experiment on Penicillium chrysogenum [15], 42 mm.

Take `Cc1ccc2nc3c(cc2c1)C=Nn1c(nnc1-c1ccccc1Cl)N3`: the zone of inhibition at 500 µg/disc stood at 24 mm with Aspergillus niger [1], 42 mm in the experiment with Aspergillus flavus [5], 28 mm in the experiment on Rhizopus [9] and 44 mm with Penicillium chrysogenum [13]. The Activity in the experiment with Aspergillus niger [2] is 40%; in the experiment with Aspergillus niger [4] it was 71.66%; with Aspergillus flavus [6] it was 70.66%; in the experiment on Aspergillus flavus [8] it was 53.33%; in the experiment on Rhizopus [10] it was 46.66%; in the experiment with Rhizopus [12] it was 53.33%. The Activity came to 73.33% with Penicillium chrysogenum [14] and 70% in the experiment with Penicillium chrysogenum [16]. For the same compound, the zone of inhibition at 1000 µg/disc in the experiment with Aspergillus niger [3] stood at 43 mm; with Aspergillus flavus [7] it was 32 mm; with Rhizopus [11] it was 32 mm; in the experiment on Penicillium chrysogenum [15], 42 mm.

Turning to `OC(Cn1cncn1)(Cn1cncn1)c1ccc(F)cc1F` [FLUCONAZOLE], the zone of inhibition at 500 µg/disc came out at 42 mm in the experiment with Aspergillus niger [1], 35 mm in the experiment on Aspergillus flavus [5], 38 mm in the experiment with Rhizopus [9] and 52 mm in the experiment with Penicillium chrysogenum [13]. For the same compound, the Activity in the experiment on Aspergillus niger [2] worked out at 70%; in the experiment with Aspergillus niger [4], 80%; with Aspergillus flavus [6] it was 58.33%; in the experiment with Aspergillus flavus [8], 70%; in the experiment with Rhizopus [10], 63.33%; in the experiment on Rhizopus [12], 70%. In addition, the Activity came to 86.66% in the experiment with Penicillium chrysogenum [14] and 90% with Penicillium chrysogenum [16]. Also, the zone of inhibition at 1000 µg/disc in the experiment on Aspergillus niger [3] was found to be 48 mm; in the experiment with Aspergillus flavus [7] it was 42 mm; in the experiment with Rhizopus [11] it was 42 mm; in the experiment with Penicillium chrysogenum [15] it was 54 mm.

For the compound `O=[N+]([O-])c1ccc(-c2nnc3n2N=Cc2cc4ccccc4nc2N3)cc1`, the zone of inhibition at 500 µg/disc with Aspergillus niger [1] turned out to be 22 mm; in the experiment with Aspergillus flavus [5], 36 mm; with Rhizopus [9], 25 mm; in the experiment on Penicillium chrysogenum [13], 43 mm. The Activity in the experiment with Aspergillus niger [2] was 33.33%; with Aspergillus niger [4] it was 63.33%; with Aspergillus flavus [6] it was 60%; in the experiment on Aspergillus flavus [8] it was 60%; with Rhizopus [10], 41.66%; in the experiment on Rhizopus [12], 43.33%. In addition, the Activity was found to be 71.66% with Penicillium chrysogenum [14] and 86.66% in the experiment on Penicillium chrysogenum [16]. Moreover, the zone of inhibition at 1000 µg/disc in the experiment on Aspergillus niger [3] was determined as 38 mm; in the experiment on Aspergillus flavus [7], 36 mm; in the experiment on Rhizopus [11] it was 26 mm; in the experiment on Penicillium chrysogenum [15], 52 mm.

As for `C1=Nn2c(nnc2-c2ccccc2)Nc2nc3ccccc3cc21`, the zone of inhibition at 500 µg/disc in the experiment with Aspergillus niger [1] was 39 mm; in the experiment with Aspergillus flavus [5], 32 mm; in the experiment on Rhizopus [9], 30 mm; in the experiment with Penicillium chrysogenum [13], 44 mm. In addition, the Activity in the experiment on Aspergillus niger [2] was determined as 53.33%; in the experiment on Aspergillus niger [4], 71.66%; in the experiment with Aspergillus flavus [6], 53.33%; in the experiment on Aspergillus flavus [8], 70%; with Rhizopus [10] it was 50%; in the experiment with Rhizopus [12], 50%. Also, the figures for the Activity in the experiment with Penicillium chrysogenum [14] and in the experiment with Penicillium chrysogenum [16] were 73.33% and 90%, respectively. Also, the zone of inhibition at 1000 µg/disc is 43 mm in the experiment with Aspergillus niger [3], 45 mm in the experiment with Aspergillus flavus [7], 30 mm with Rhizopus [11] and 54 mm with Penicillium chrysogenum [15].
